# Active and inactive are the calls of the source. The calls are words filed in the database; no cut-off is given here.
# Test system: not listed separately
# Assay: Neuroprotective activity against H2O2-induced rat differentiated PC12 cell death assessed as increase in cell viability at 10 uM after 24 hrs by MTT assay
# Type: functional, PC-12
# Settings: not given
# Method in brief: (§1)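 Rat PC12 cells grown in RPMI 1640 with 10% FCS, penicillin and streptomycin, then differentiated by a previously reported protocol. Differentiated cells were pretreated with compound at 1, 5 or 10 for 3 h before H2O2 exposure. Viability was read by MTT 24 h later and expressed relative to the H2O2-treated group.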
row,SMILES,Activity [%]
1,Cc1cccc(C(=O)NC(=S)Nc2ccc(S(N)(=O)=O)cc2)c1,50

# Test system: PC-12
# Assay: Neuroprotective activity against H2O2-induced rat differentiated PC12 cell death assessed as increase in cell viability at 5 uM after 24 hrs by MTT assay
# Type: functional, cell-based
# Settings: not given
# Method in brief: as §1
row,SMILES,Activity
1,O=c1c(O)c(-c2ccc(O)c(O)c2)oc2cc(O)cc(O)c12 [QUERCETIN],Active

# Test system: not listed separately
# Assay: Inhibition of soybean 15-LOX1 by UV spectrophotometric analysis
# Parameters: species or system Glycine max
# Settings: not given
row,SMILES,IC50
1,NS(=O)(=O)c1ccc(NC(=S)NC(=O)c2ccc([N+](=O)[O-])cc2)cc1,ND(Insoluble)
2,NS(=O)(=O)c1ccc(NC(=S)NC(=O)c2ccc3ccccc3c2)cc1,Not Active

# Same assay, conditions: read-out: IC50
row,SMILES,IC50 [µM]
1,NS(=O)(=O)c1ccc(NC(=S)NC(=O)c2cc(F)c(F)c(F)c2F)cc1,12.6
2,Cc1cccc(C(=O)NC(=S)Nc2ccc(S(N)(=O)=O)cc2)c1,1.8
3,Cc1ccc(C(=O)NC(=S)Nc2ccc(S(N)(=O)=O)cc2)cc1,28
4,NS(=O)(=O)c1ccc(NC(=S)NC(=O)c2cccc(Cl)c2)cc1,6.7
5,O=c1c(O)c(-c2ccc(O)c(O)c2)oc2cc(O)cc(O)c12 [QUERCETIN],18
6,NS(=O)(=O)c1ccc(NC(=S)NC(=O)c2ccco2)cc1,45
7,NS(=O)(=O)c1ccc(NC(=S)NC(=O)c2ccccc2Cl)cc1,18.7
8,Cc1ccccc1C(=O)NC(=S)Nc1ccc(S(N)(=O)=O)cc1,8.1
9,NS(=O)(=O)c1ccc(NC(=S)NC(=O)c2ccccc2)cc1,6
10,NS(=O)(=O)c1ccc(NC(=S)NC(=O)c2ccc(Cl)cc2)cc1,25
11,NS(=O)(=O)c1ccc(NC(=S)NC(=O)c2cccs2)cc1,36
12,NS(=O)(=O)c1ccc(NC(=S)NC(=O)c2ccc(Cl)cc2Cl)cc1,23.6
13,COc1ccc(C(=O)NC(=S)Nc2ccc(S(N)(=O)=O)cc2)cc1,22.7
14,NS(=O)(=O)c1ccc(NC(=S)NC(=O)c2cccc(F)c2)cc1,8.7

# Test system: PC-12
# Assay: Neuroprotective activity against H2O2-induced rat differentiated PC12 cell death assessed as increase in cell viability at 1 to 10 uM after 24 hrs by MTT assay
# Type: functional, cell-based
# Settings: not given
# Method in brief: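 Rat PC12 cells were grown in RPMI 1640 with 10% FCS plus penicillin/streptomycin, then differentiated by a published protocol. Differentiated cells were pretreated with compound at 1, 5 and 10 for 3 h before H₂O₂ exposure, with quercetin 5 as reference. Viability was measured by MTT after 24 h and expressed relative to the H₂O₂-treated group.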
row,SMILES,Activity
1,Cc1cccc(C(=O)NC(=S)Nc2ccc(S(N)(=O)=O)cc2)c1,Active

# — ChEMBL document CHEMBL3286096, “Synthesis, biological evaluation and docking study of 3-aroyl-1-(4-sulfamoylphenyl)thiourea derivatives as 15-lipoxygenase inhibitors” (Eur J Med Chem, 2014)
